TCR-CD3 inh: human TCR-CD3 binding inhibition; inhibition, % at 9.4 µM; 360,000 tested, 0.37% active; AID 651800; TAMRA-labeled TCR probe fluorescence, biochemical; in the data active = inhibition above about 19%;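 note: recombinant mutant TCR 2C K166C tagged with TAMRA read by polarization; 0% = receptor in buffer alone and 100% = receptor with positive control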
rCAG binder: molecules binding r(CAG) RNA repeats | r(CAG) RNA repeat, TO-PRO-1 dye displacement fluorescence | inhibition, % at 3 µM | 370,000 tested, 1.3% active;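 active = inhibition above the plate cutoff, the mean of all test compounds on that plate plus 3 SD, cut at about 35% in these data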;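 note: 0% = DMSO alone and 100% = 100 µM mitoxantrone as full dye displacement; higher means more dye released from RNA so lower well fluorescence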
SIAE primary: human SIAE inhibition, primary screen | Q9HAT2 | SIAE FP-Rh probe binding, fluorescence polarization | inhibition, % at 9.66 µM | 370,000 tested, 0.69% active | AID 1053197;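 active = inhibition above a cutoff: mean of compounds within the control limits plus 3 SD of those, cut at about 17% in these data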;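 note: 0% = plate median of compound wells and 100% = probe without SIAE protein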
PRMT1 FP inh: inhibitors of human PRMT1; AID 652257; recombinant PRMT1, activity-based probe fluorescence polarization; 370,000 tested, 1.3% active; inhibition, % at 2.79 µM; Q99873;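 active = inhibition above about 21% made by adding two undisclosed values, limit read from the data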
mABHD4 FP: inhibits mouse alpha/beta hydrolase domain 4; Q8VD66; 370,000 tested, 0.54% active; inhibition, % at 8.92 µM; purified mABHD4, FP-Rh probe fluorescence polarization;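 active = inhibition exceeding the mean over every tested compound plus 3 SD, cut at about 30% in these data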;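 note: 0% = plate median of compound wells and 100% = S159A mutant with DMSO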
Target sequence (Q8VD66 whole entry, looked up, the tested form may be a part): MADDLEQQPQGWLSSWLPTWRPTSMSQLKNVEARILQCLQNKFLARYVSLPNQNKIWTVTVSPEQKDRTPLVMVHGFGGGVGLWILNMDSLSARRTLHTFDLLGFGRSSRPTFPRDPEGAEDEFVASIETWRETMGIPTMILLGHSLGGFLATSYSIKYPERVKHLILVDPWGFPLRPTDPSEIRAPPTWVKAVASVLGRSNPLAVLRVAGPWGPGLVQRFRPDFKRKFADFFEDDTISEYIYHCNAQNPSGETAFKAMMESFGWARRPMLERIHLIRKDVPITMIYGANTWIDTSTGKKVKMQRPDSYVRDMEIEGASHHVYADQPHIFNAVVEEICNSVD
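assay system = mABHD4 protein | compound dosing = single nominal dose of 8.92 µM, 0.89% DMSO final | read-out basis = percent inhibition of probe binding, normalized to plate controls | schedule = Enzyme–compound pre-incubation 45 min, then probe 60 min, both 25 °C | detection = fluorescence polarization, excitation 525 nm, emission 598 nm, BODIPY TMR filters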
rCAG bind conf: r(CAG) RNA repeat binding, confirmation; inhibition, % at 3 µM; 4,300 tested, 70% active; AID 652065; shares compounds with rCAG binder; TO-PRO-1 dye displacement fluorescence;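 active = inhibition above a per-plate cutoff, the mean inhibition of sample wells plus 3 SD, cut at about 35% in these data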;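 note: loss of TO-PRO-1 fluorescence as compound displaces dye from 1x1 AA loop RNA; 0% = DMSO only wells and 100% = 100 µM mitoxantrone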
dCAG dye counter: disrupts DNA CAG TO-PRO-1 complex, flagging rCAG hits. 4,300 tested, 94% active. AID 652068. shares compounds with rCAG binder. d(CAG) DNA oligo TO-PRO-1 dye displacement, fluorescence. inhibition, % at 3 µM;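 active = inhibition above its plate's cutoff, the mean test-well inhibition plus 3 SD, cut at about 4.8% in these data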;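 note: 0% = DNA dye mix with DMSO and 100% = 100 µM mitoxantrone; hits displace the dye from DNA and so lower well fluorescence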
dCAG dye DR: disrupts DNA CAG TO-PRO-1 complex in dose response | shares compounds with rCAG binder | DNA CAG/GTC duplex TO-PRO-1 dye displacement fluorescence | IC50, µM | 250 tested, 20% active | AID 686960; in the data active = IC50 below about 10 µM
* marks the source's active call; other numbers are inactive results; i = inactive; nt = not tested or not shown; ! = repeats disagree. Most compounds without a hit are left out; they make up all but 3.3% or so of the library.

SMILES	TCR-CD3 inh	rCAG binder	SIAE primary	PRMT1 FP inh	mABHD4 FP	rCAG bind conf	dCAG dye counter	others
COCCN(Cc1ccc(C)cc1)C(=O)[C@H]1O[C@@H](n2ccc(N)nc2=O)[C@H](O)[C@@H]1O	-1	1	-4	2	4	nt	nt
COC(=O)C1CN(Cc2ccccc2)CCS(=O)(=O)N1Cc1ccc(C)cc1 (stereo unspecified)	nt	3	2	4	-7	nt	nt
CCc1nnc(NS(=O)(=O)c2ccc(NC(=O)c3cccc([N+](=O)[O-])c3)cc2)s1	2	45*	-3	1	-18	27	4.9*
O=C(NN1C(=O)/C(=C/c2ccc(O)c(O)c2)SC1=S)c1ccccc1	-65	30	-98	21	-42	nt	nt
Cc1[nH]c2ccccc2c1CC(=O)Nc1ccc(Nc2ccccc2)cc1	-10	13	15	9	11	nt	nt
C=CCNc1nc2ccccc2nc1NS(=O)(=O)c1ccc(Br)cc1	7	49*	5	0	-8	42*	9.8*
Cc1cc(C)c2nc(NNC(=O)c3ccc(S(=O)(=O)N4CCCCC4)cc3)sc2c1	-3	55*	10	1	15	38*	15*
CCCOc1ccc(N2C(=O)CC(NCc3ccncc3)C2=O)cc1 (stereo unspecified)	3	10	1	1	-7	nt	nt
C[C@@H]1OCN(C)[C@H]2C[C@H]3c4[nH]c5cccc(-c6cccc(F)c6)c5c4CCN3C(=O)[C@@H]12	nt	3	5	0	5	nt	nt
O=C(O)COc1ccccc1/C=N/NC(=O)Cc1csc(Nc2cccc(C(F)(F)F)c2)n1	1	59*	-9	6	-2	55*	17*
CC(C)CN(C(=O)C1CC1)C1CCS(=O)(=O)C1 (stereo unspecified)	-2	-2	-1	7	-11	nt	nt
CCOc1ccc2nc(NC(=O)CSc3nc(-c4ccccc4)c(C#N)c(=O)[nH]3)sc2c1	-2	83*	-17	5	-54	88*	69*
CCCCNC(=O)OCCCN1CCC2(CCC(c3ccccc3)CC2)C1 (stereo unspecified)	nt	-1	1	4	-4	nt	nt
N#Cc1c(N2C(=O)Nc3ccccc3N2O)sc2c1CCCCCC2	-6	45*	-2	7	9	34	11*
Cc1ccc(S(=O)(=O)NN=C(c2ccccc2)c2cccs2)cc1	4	36*	-5	-4	-13	19	6.7*
Cc1ccc(S(=O)(=O)N(CC(=O)Nc2ccccc2C(=O)O)c2ccc(Cl)cc2)cc1	2	62*	-2	-3	-18	58*	18*
Cc1ccc(-c2cc(C(=O)Nc3ccc(S(=O)(=O)Nc4ncccn4)cc3)c3ccccc3n2)cc1	-10	58*	-11	1	-6	64*	20*
CCOC(=O)C1=C(C)N=c2s/c(=C\c3ccc(OCC(=O)O)c(OC)c3)c(=O)n2C1c1ccc(OC)cc1 (stereo unspecified)	-2	54*	-15	32*	-35	75*	38*
CC1=CCC[C@@H]2[C@@](C)(CC/C(C)=C/C(=O)O)[C@H](C)CC[C@@]12C	1	45*	8	2	-18	43*	8.6*
CC(C)CNC(=O)OCc1cn(Cc2ccccc2Cl)nn1	nt	-1	9	-2	-1	nt	nt
Cc1cccc(Cn2cc(COC(=O)NCC(C)C)nn2)c1	nt	0	0	-1	9	nt	nt
Cc1cc(C)c(C(=O)c2ccccc2)c(C)c1	-2	0	2	3	0	nt	nt
Cc1cc(Cl)ccc1OCC(=O)N/N=C/c1ccc[nH]1	nt	nt	11	0	-1	nt	nt
Nc1nc(=S)c2[nH]c(=S)[nH]c2[nH]1	3	2	5	14	3	nt	nt
O=C(NC(=S)NCc1ccccc1)c1ccccc1F	-3	-6	-12	4	-7	nt	nt
SMILES	TCR-CD3 inh	rCAG binder	SIAE primary	PRMT1 FP inh	mABHD4 FP	rCAG bind conf	dCAG dye counter	others
COC(=O)C[C@H]1CC[C@@H]2[C@@H](COc3ccc(NC(=O)c4ccccc4)cc3C(=O)N2C)O1	nt	0	-7	-3	-3	nt	nt
C[C@@H]1[C@H](O)[C@@H](C)/C=C/C=C/C=C/C=C/C=C/C=C/C=C/[C@H](OC2O[C@H](C)[C@@H](O)[C@H](N)[C@@H]2O)C[C@@H]2O[C@](O)(C[C@@H](O)C[C@@H](O)[C@H](O)CC[C@@H](O)C[C@@H](O)CC(=O)O[C@H]1C)C[C@H](O)[C@H]2C(=O)O (stereo partly specified)	nt	41*	-3	3	-7	44*	14*	dCAG dye DR=>30
C#CCCN([C@H](C(=O)OC)C(C)CC)S(=O)(=O)c1ccccc1Br (stereo partly specified)	nt	3	-4	-1	-11	nt	nt
O=C(NCc1ccco1)c1sc(=S)n2c1[nH]c(=O)c1ccccc12	4	62*	-30	4	25	66*	22*
COc1cccc(/C=C2\SC(=S)N(N3CCOCC3)C2=O)c1OC	2	-2	-8	1	-2	nt	nt
COc1ccc(/C=N/Nc2ccccc2C(=O)O)cc1Cn1cc([N+](=O)[O-])cn1	3	50*	6	6	13	40*	13*
CC(C)c1ccc[n+](-c2nc([O-])sc2C=O)c1	-4	-4	-4	3	-2	nt	nt
CCN(CC)c1nc2c3c(nc4c(c3c1C#N)CC(=O)N4c1ccc(Cl)cc1)NC(C)=N2	-1	60*	-7	7	19	52*	23*
CCOC(=O)[C@]12CCCCC/C=C\1N(Cc1ccc(OC)cc1)C(=O)[C@H]2CC(=O)NCCCOC	nt	-2	-1	1	-1	nt	nt
CC1CCCN(C(=O)c2cccc(S(=O)(=O)Nc3cc(C(F)(F)F)ccc3Cl)c2)C1 (stereo unspecified)	1	62*	-3	2	-1	60*	27*
Cc1ccc([C@@H]2CC=C(C(=O)O)[C@H](c3ccc(C(C)(C)C)cc3)N2S(=O)(=O)c2ccc(C)cc2)cc1	2	90*	-12	5	9	84*	48*
COc1ccc(Cn2cc(CN3[C@H](Cc4ccccc4)COc4cc(Br)ccc4S3(=O)=O)nn2)cc1	nt	10	5	0	5	nt	nt
Cc1ccc(S(=O)(=O)N2CCOCC2)cc1NC(=O)CSc1nc(N)cc(N)n1	-4	2	-6	11	-12	nt	nt
COc1ccccc1C(NC(=O)C1CCN(CCOc2ccc(Cl)cc2Cl)CC1)c1ccccn1 (stereo unspecified)	-2	1	6	-6	0	nt	nt

High-throughput results (PubChem)
